The record followed here is the RNAGym collection of RNA variant scans (doi:10.1126/science.aae0568).

This sample holds only a part of the variants without activity.

B1: tRNA (parent)
chain: GUUCCGUUGGCGUAAUGGUAACGCGUCUCCCUCCUAAGGAGAAGACUGCGGGUUCGAGUCCCGUACGGAACG

This data set covers variants of B1. Put plainly: yeast fitness relative to wild type (ratio to wild type); higher = fitter; tRNA-Arg(CCU), competitive growth, 37 C, YPD. Put shortly: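 Changes in genotype frequencies gave Darwinian fitness relative to wild type. Frequencies were read by 100-nucleotide paired-end sequencing of gene amplicons before and after pooled Saccharomyces cerevisiae strains, carrying tRNA-Arg(CCU) gene variants at the native locus, were competed in YPD at 37°C for 24 hours in six replicates. A genotype was kept only with ≥ 100 starting reads, and estimates < 0.5 were set to 0.5.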
With C24U A37U A43U, the yeast fitness amounted to 0.646.
The result for C24U G51C reads 0.624; that for C24U G51A G67A, 0.556; that for C24G C49G C55A, ≤ 0.5.
As for G25A A40U A45G C60A, the yeast fitness is ≤ 0.5.
The same measure for C24G G41A C46U A65G: ≤ 0.5; for C24G C31U G50C C60G G63A: 0.545; for C24U C31G A37G: 0.529.
Take C24G C30U U32A A45G C62U: the yeast fitness is ≤ 0.5.
As to C24U U47C G63A, the yeast fitness worked out at 0.829.
The result for C24G G38C C46A reads ≤ 0.5; that for C24U G25A C30U C46A A65U, 0.562.
The result for C24U C46G U54C C62A reads ≤ 0.5.
The result for G25A A40C C46U reads 0.978.
Take C24U U35C G38C C62U A69G: the yeast fitness came out at 0.723.
For C24U A36U C55G A57G G63C, the yeast fitness is ≤ 0.5.
Regarding C24U A45C G58C, the yeast fitness amounted to 0.554.
The same measure for C24U C33A G44C U47C: 0.674.
As to C24G U64A A70C, the yeast fitness was ≤ 0.5.
The result for C24U U59C A69C reads 0.618.
The same measure for G25A A36U: 0.564; for G25A A43C C60A: 0.544.
The result for G25A A40U reads 0.924; that for G25A A40C, 0.839.
On to C24U C31G U32A A43C, for which the yeast fitness was ≤ 0.5.
The same measure for C24U A45C C49U: 0.791; for C24U A43G: 1.02; for C24U A45U A65G: 0.623.
Turning to C24U C29U G51U, the yeast fitness was ≤ 0.5.
The result for C24U U35C reads 0.778.
The result for C24G C31A A42G A43U reads ≤ 0.5.
The result for C24U G68C A70U reads ≤ 0.5; that for C24U C34U U59G, ≤ 0.5.
In the case of C24G C30U C61G, the yeast fitness was ≤ 0.5.
For C24U A43U U47G, the yeast fitness is ≤ 0.5.
The same measure for C24G C34G: 0.55; for C24U C34G G63U A70U: 0.542; for C24G C33U C61A A69U: ≤ 0.5.
Turning to C24U U54A, the yeast fitness is 0.624.
In the case of C24U U54C, the yeast fitness is 0.812.
The same measure for C24U G44A: 0.912; for C24G C30U C34A G51A: 0.542.
For C24U G50A A70C, the yeast fitness came out at 0.658.
The same measure for C24G U54C G68C: ≤ 0.5; for C24U C49G C66A: 0.593; for C24U G51A G58A G67A: ≤ 0.5.
The result for C24U A36G G63C reads ≤ 0.5; that for C24U A65U, 0.894; that for C24U A65G, 0.924.
The result for C24U C34U G48C reads ≤ 0.5; that for C24G G51C, 0.537.
For the variant C24U C34G A69U, the yeast fitness was 0.506.
The same measure for C24U U59A C60G: 0.754; for C24U A36G C55G: ≤ 0.5; for C24U U32G C49U C60A: 0.646.
The same measure for C24U G48A G63C: 0.768.
The result for C24U G68A A70U reads 0.647; that for C24U G68A A70C, 0.656; that for C24G C31U C55A, ≤ 0.5.
As to C24U A45G, the yeast fitness stood at 1.03.
The result for G25A A37C G51C A57G reads ≤ 0.5.
In the case of C24U C27U C29G G38C A42C, the yeast fitness was 0.577.
The result for C24G C33U U47G reads ≤ 0.5.
The same measure for C24U U28C: 0.988.
The result for C24U C34G A40U G67A reads ≤ 0.5; that for C24G C30U C46A, 0.616.
Turning to C24G G56C U59C, the yeast fitness was ≤ 0.5.
The same measure for C24U A37G: 0.708; for C24G U28C A43U C60A: ≤ 0.5; for C24G G25C C30G U32C G58A C60U: ≤ 0.5.
The result for C24U A36G U47A reads 0.529; that for C24G G38C C62A, 0.852; that for C24U C46U C60U, 0.513.
The same measure for C24U G44A C66A: 0.563; for C24U C27G C61G: ≤ 0.5.
Turning to C24U G25C C31A C33G A65U, the yeast fitness was 0.584.
Turning to C24U C27A C30U C46G, the yeast fitness is ≤ 0.5.
With C24G U26A C33U U54A, the yeast fitness was 0.609.
As for C24G G48A G58C, the yeast fitness amounted to 0.735.
The result for C24G C61G reads 0.537.
The same measure for G25A A37U U47G G56C: 0.601; for C24U C29U A36C A42U C66A: ≤ 0.5.
The same measure for C24U C46G A65U: 0.782; for C24G C33G U53C C55U: 0.567.
With C24U G50C, the yeast fitness stood at 0.774.
As to C24U G41C A42C, the yeast fitness worked out at 0.553.
The result for C24G G25A C30G reads ≤ 0.5.
The same measure for C24U A57G: 0.809.
The same measure for C24U C27G U47C G56C U64C G68C: ≤ 0.5.
As for C24G C66U A69C, the yeast fitness is ≤ 0.5.
The same measure for C24U U26A U28G G52A: ≤ 0.5.
The same measure for C24G C49A: ≤ 0.5; for C24U C46U G51C: ≤ 0.5; for C24G C31A C66U: ≤ 0.5.
The result for C24G C30U C31A reads ≤ 0.5; that for C24U C55U G68C, 0.552.
As to C24G C66A, the yeast fitness was determined as 0.576.
The result for C24U A40C G68C reads 0.502; that for G25A A45G C46U, 0.731.
In the case of C24U U26C A40C, the yeast fitness was determined as 0.572.
The result for C24U A36U A43G reads 0.509; that for C24U C30A U35C U59C G63A, ≤ 0.5; that for C24U U26A U28G, 0.506.
In the case of G25A A36U A45C U54A, the yeast fitness was ≤ 0.5.
The result for C24G C31G A36G G44A A69G reads ≤ 0.5; that for C24G C34U U53C C55G C62A, ≤ 0.5.
As for C24U A37G G39A G48C, the yeast fitness was ≤ 0.5.
The same measure for C24U A43G C60A: ≤ 0.5.
The same measure for C24U A36G U64A: 0.595.
The same measure for C24G U53G A57G: 0.545; for G25A A43G G48C: 0.573; for C24G C31A C33U U35A A57G: 0.529.
On to C24G C33U A70G, for which the yeast fitness is ≤ 0.5.
The same measure for C24U G41A G68A: ≤ 0.5; for C24U C49U C55G A70U: 0.559.
The same measure for C24U A40G C60U A65C: ≤ 0.5; for C24U G48C C55U: 0.614.
The same measure for C24U A57G A65U: 0.513; for C24U G25C C30G G50C G56A C66U: ≤ 0.5; for C24U A42G C49G C61G: 0.627.
For the variant C24U U47C U59C A69U, the yeast fitness was ≤ 0.5.
The same measure for C24G U26A U35A C55U A65G A69C: ≤ 0.5; for C24U U47C C55G A70U: 0.642; for C24G G50A: 0.616.
The same measure for C24G G50C: 0.543; for C24G U28G C46G G67U: ≤ 0.5.
The result for C24U C29G A43C C55G G68A reads ≤ 0.5.
Consider C24G C30G G52A C60A, for which the yeast fitness is ≤ 0.5.
As for C24U G39A A57C, the yeast fitness came out at 0.727.
For the variant C24U C29G C62G, the yeast fitness was ≤ 0.5.
The same measure for C24U C27U A40G: 0.563; for C24G C49U C55G: ≤ 0.5.
The same measure for G25A A43G A45U C46U: ≤ 0.5; for C24G G50A A57G: ≤ 0.5; for C24U C31A C33A C34U C46A C62U G67A: ≤ 0.5.
The same measure for C24U C55A G56A: 0.555; for C24U U26C A57U: ≤ 0.5.
As for C24U A42U A43C A57C C60A, the yeast fitness came out at 0.637.
Turning to C24G C33G A36C A37C A42C, the yeast fitness came to 0.505.
Turning to C24U C27A C30U G68C, the yeast fitness was ≤ 0.5.
The result for C24U U32C C46A reads 0.967.
With C24U C29A A40G, the yeast fitness is 0.514.
The same measure for C24G U26A A65C: ≤ 0.5; for C24G G68A: 0.653.
With C24U C30A A37G U64A C66U A70G, the yeast fitness is ≤ 0.5.
The result for C24U C66A reads 0.618; that for C24G C49G A70U, ≤ 0.5.
The same measure for C24U C46A A65G: 0.7; for C24U U32C G39C: 0.517; for C24G G25A: 0.852.
The same measure for C24G G48C A57G G68C: ≤ 0.5.
In the case of C24G C46U A69U, the yeast fitness is 0.595.
As for C24U U28C A37G C62U, the yeast fitness is ≤ 0.5.
The result for C24U C27A G50U reads ≤ 0.5; that for C24G G44A, 0.568; that for C24G G44C, 0.66.
On to G25A A40C A65C, for which the yeast fitness was 0.739.
The result for C24U C33G C34U A57U reads 0.583; that for C24U C30U C60A, 0.532; that for C24U G25C C46A, 1.02.
The same measure for C24G G52C: ≤ 0.5; for C24G G52A: 0.566; for C24G C31A U64A: ≤ 0.5.
Regarding C24U A36C A45U, the yeast fitness turned out to be 0.513.
The same measure for C24U A69G: 0.998.
Turning to C24U A43U C49U C66U, the yeast fitness is 0.576.
The same measure for C24U C49G G52C: 0.503.
